# In ChEMBL document CHEMBL2375314, “Mitochondrial-targeted protective properties of isolated diterpenoids from sideritis spp. in response to the deleterious changes induced by H2O2” (J Nat Prod, 2013):
# The source made the active and inactive calls. The rule behind the calls is not given here.
# Key:
# U373 MG [1] = experiment: Neuroprotective activity in human U373MG cells assessed as inhibition of H2O2-induced caspase-3 activity at 5 to 10 uM incubated for 24 hrs prior to H2O2 challenge measured after 30 mins by fluorometric analysis in presence of Ac-DEVD-AMC; type: functional, cell-based; settings: U-373MG ATCC
# Outline: (§1)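 Cells held 24 h with 5 or 10 μM, H2O2 then applied for 30 min in challenge arms (0.1 mM PC12, 1 mM U373-MG). Total cell extract (20 μg) incubated with Ac-DEVD-AMC (20 μM) for 1 h at 37 °C. Released AMC read at ex 360/em 460 nm. Expressed as % of control; mean ± SD, n = 9.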
# PC-12 [2] = experiment: Neuroprotective activity in rat PC12 cells assessed as inhibition of H2O2-induced caspase-3 activity at 5 to 10 uM incubated for 24 hrs prior to H2O2 challenge measured after 30 mins by fluorometric analysis in presence of Ac-DEVD-AMC; type: functional, cell-based; outline: as §1
# [3] = Neurotoxicity in human U373MG cells assessed as caspase-3 activation at 5 to 10 uM after 24 hrs by fluorometric analysis in presence of Ac-DEVD-AMC; type: toxicity, cell-based; settings: u-373mg atcc; outline: as §1
# PC-12 [4] = experiment: Neurotoxicity in rat PC12 cells assessed as caspase-3 activation at 5 to 10 uM after 24 hrs by fluorometric analysis in presence of Ac-DEVD-AMC; type: toxicity, cell-based; settings: pc-12, 24 h; outline: as §1
# U373 MG [5] = experiment: Neuroprotective activity in human U373MG cells assessed as protection against H2O2-induced reduction in cellular ATP level at 5 to 10 uM incubated for 24 hrs prior to H2O2 challenge measured after 30 mins by HPLC analysis; type: functional, cell-based; settings: U-373MG ATCC
# Outline: (§2)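 After 24 h at 5 or 10 μM, with or without H2O2 for 30 min (0.1 mM PC12; 1 mM U373-MG), cells extracted in 0.6 M HClO4/25 mM EDTA and neutralized with KOH/Tris. Reversed-phase C18 HPLC, isocratic 100 mM KH2PO4 (pH 6.5)/1% methanol at 1 mL/min, UV at 254 nm. Quantified against an ATP standard curve (0.25–5 μM), normalized to protein, as % of control; mean ± SD, n = 9.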
# PC-12 [6] = experiment: Neuroprotective activity in rat PC12 cells assessed as protection against H2O2-induced reduction in cellular ATP level at 5 to 10 uM incubated for 24 hrs prior to H2O2 challenge measured after 30 mins by HPLC analysis; type: functional, cell-based; outline: as §2
# [7] = Neurotoxicity in human U373MG cells assessed as effect on cellular ATP level at 5 to 10 uM after 24 hrs by HPLC analysis; type: toxicity, cell-based; settings: u-373mg atcc; outline: as §2
# PC-12 [8] = experiment: Neurotoxicity in rat PC12 cells assessed as effect on cellular ATP level at 5 to 10 uM after 24 hrs by HPLC analysis; type: toxicity, cell-based; settings: pc-12, 24 h; outline: as §2
# U373 MG [9] = experiment: Neuroprotective activity in human U373MG cells assessed as reduction of H2O2-induced mitochondrial calcium level at 10 uM incubated for 24 hrs prior to H2O2 challenge measured after 30 mins by Rhod-2 staining-based fluorocytometric analysis (reference value: 1.5 +/- 0.02 nM); type: functional, U-373MG ATCC
# Outline: (§3)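 24 h exposure at 5 or 10 μM, optionally followed by 30 min H2O2 (0.1 mM PC12, 1 mM U373-MG). Cells loaded with Rhod-2/AM in Krebs normal-calcium medium for 40 min at 37 °C in the dark, then 30 min for ester hydrolysis. Fluorescence at ex 552/em 581 nm for 4 min, then 15 min after A23187 (5 μM). Ratio of post-ionophore maximum to basal, relative to control; mean ± SD, n = 9.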
# U373 MG [10] = experiment: Neuroprotective activity in human U373MG cells assessed as reduction of H2O2-induced mitochondrial calcium level at 5 uM incubated for 24 hrs prior to H2O2 challenge measured after 30 mins by Rhod-2 staining-based fluorocytometric analysis (reference value: 1.5 +/- 0.02 nM); type: functional, U-373MG ATCC; outline: as §3
# PC-12 [11] = experiment: Neuroprotective activity in rat PC12 cells assessed as reduction of H2O2-induced mitochondrial calcium level at 10 uM incubated for 24 hrs prior to H2O2 challenge measured after 30 mins by Rhod-2 staining-based fluorocytometric analysis (reference value: 1.7 +/- 0.01 nM); type: functional; outline: as §3
# PC-12 [12] = experiment: Neuroprotective activity in rat PC12 cells assessed as reduction of H2O2-induced mitochondrial calcium level at 5 uM incubated for 24 hrs prior to H2O2 challenge measured after 30 mins by Rhod-2 staining-based fluorocytometric analysis (reference value: 1.7 +/- 0.01 nM); type: functional; outline: as §3
# [13] = Neurotoxicity in human U373MG cells assessed as change in mitochondrial calcium level at 10 uM after 24 hrs by Rhod-2 staining-based fluorocytometric analysis (reference value: 1 +/- 0.03 nM); type: toxicity, cell-based; settings: u-373mg atcc; outline: as §3
# [14] = Neurotoxicity in human U373MG cells assessed as change in mitochondrial calcium level at 5 uM after 24 hrs by Rhod-2 staining-based fluorocytometric analysis (reference value: 1 +/- 0.03 nM); type: toxicity, cell-based; settings: u-373mg atcc; outline: as §3
# PC-12 [15] = experiment: Neurotoxicity in rat PC12 cells assessed as change in mitochondrial calcium level at 10 uM after 24 hrs by Rhod-2 staining-based fluorocytometric analysis (reference value: 1 +/- 0.02 nM); type: toxicity, cell-based; settings: pc-12, 24 h; outline: as §3
# PC-12 [16] = experiment: Neurotoxicity in rat PC12 cells assessed as change in mitochondrial calcium level at 5 uM after 24 hrs by Rhod-2 staining-based fluorocytometric analysis (reference value: 1 +/- 0.02 nM); type: toxicity, cell-based; settings: pc-12, 24 h; outline: as §3
# U373 MG [17] = experiment: Neuroprotective activity in human U373MG cells assessed as decrease in H2O2-induced cytosolic calcium level at 10 uM incubated for 24 hrs prior to H2O2 challenge measured after 30 mins by indo-1/AM staining-based fluorocytometric analysis (reference value: 482.7 +/- 14.5 nM); type: functional, U-373MG ATCC
# U373 MG [18] = experiment: Neuroprotective activity in human U373MG cells assessed as decrease in H2O2-induced cytosolic calcium level at 5 uM incubated for 24 hrs prior to H2O2 challenge measured after 30 mins by indo-1/AM staining-based fluorocytometric analysis (reference value: 482.7 +/- 14.5 nM); type: functional, U-373MG ATCC
# PC-12 [19] = experiment: Neuroprotective activity in rat PC12 cells assessed as decrease in H2O2-induced cytosolic calcium level at 10 uM incubated for 24 hrs prior to H2O2 challenge measured after 30 mins by indo-1/AM staining-based fluorocytometric analysis (reference value: 395.9 +/- 15.9 nM); type: functional
# PC-12 [20] = experiment: Neuroprotective activity in rat PC12 cells assessed as decrease in H2O2-induced cytosolic calcium level at 5 uM incubated for 24 hrs prior to H2O2 challenge measured after 30 mins by indo-1/AM staining-based fluorocytometric analysis (reference value: 395.9 +/- 15.9 nM); type: functional
# [21] = Neurotoxicity in human U373MG cells assessed as change in cytosolic calcium level at 10 uM after 24 hrs by indo-1/AM staining-based fluorocytometric analysis (reference value: 91.1 +/- 12.5 nM); type: toxicity, cell-based; settings: u-373mg atcc
# [22] = Neurotoxicity in human U373MG cells assessed as change in cytosolic calcium level at 5 uM after 24 hrs by indo-1/AM staining-based fluorocytometric analysis (reference value: 91.1 +/- 12.5 nM); type: toxicity, cell-based; settings: u-373mg atcc
# PC-12 [23] = experiment: Neurotoxicity in rat PC12 cells assessed as change in cytosolic calcium level at 10 uM after 24 hrs by indo-1/AM staining-based fluorocytometric analysis (reference value: 51.3 +/- 11.3 nM); type: toxicity, cell-based; settings: pc-12, 24 h
# PC-12 [24] = experiment: Neurotoxicity in rat PC12 cells assessed as change in cytosolic calcium level at 5 uM after 24 hrs by indo-1/AM staining-based fluorocytometric analysis (reference value: 51.3 +/- 11.3 nM); type: toxicity, cell-based; settings: pc-12, 24 h
# U373 MG [25] = experiment: Neuroprotective activity in human U373MG cells assessed as protection against H2O2-induced reduction in mitochondrial membrane potential at 5 to 10 uM incubated for 24 hrs prior to H2O2 challenge measured after 30 mins by TMRM staining-based fluorocytometric analysis relative to control; type: functional, cell-based; settings: U-373MG ATCC
# Outline: (§4)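 Cells given 5 or 10 μM for 24 h, then H2O2 for 30 min (0.1 mM PC12, 1 mM U373-MG) where challenged. Loaded in Krebs medium with 150 nM TMRM; fluorescence at ex 549/em 573 nm read for 45 min at 37 °C. FCCP (6 μM) plus oligomycin (0.25 μg/mL) then added for maximal depolarization and read 15 min. Value from maximal minus basal fluorescence, as % of control; mean ± SD, n = 9.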
# PC-12 [26] = experiment: Neuroprotective activity in rat PC12 cells assessed as protection against H2O2-induced reduction in mitochondrial membrane potential at 5 to 10 uM incubated for 24 hrs prior to H2O2 challenge measured after 30 mins by TMRM staining-based fluorocytometric analysis relative to control; type: functional, cell-based; outline: as §4
# PC-12 [27] = experiment: Neurotoxicity in rat PC12 cells assessed as change in mitochondrial membrane potential at 5 to 10 uM after 24 hrs by TMRM staining-based fluorocytometric analysis relative to control; type: toxicity, cell-based; settings: pc-12, 24 h; outline: as §4
# [28] = Neurotoxicity in human U373MG cells assessed as change in mitochondrial membrane potential at 5 to 10 uM after 24 hrs by TMRM staining-based fluorocytometric analysis relative to control; type: toxicity, cell-based; settings: u-373mg atcc; outline: as §4
Compound,Activity (PC-12 [2]),Activity [3],Activity (PC-12 [4]),Activity (PC-12 [6]),Activity [7],Activity (PC-12 [8]),Activity (U373 MG [9]) [nM],Activity (U373 MG [10]) [nM],Activity (PC-12 [11]) [nM],Activity (PC-12 [12]) [nM],Activity [13] [nM],Activity [14] [nM],Activity (PC-12 [15]) [nM],Activity (PC-12 [16]) [nM],Activity (U373 MG [17]) [nM],Activity (U373 MG [18]) [nM],Activity (PC-12 [19]) [nM],Activity (PC-12 [20]) [nM],Activity [21] [nM],Activity [22] [nM],further results
C=CC(=C)CC[C@H]1[C@]2(C)CCC[C@](C)(CO)[C@H]2[C@H](O)C[C@]1(C)O [ANDALUSOL],Active,Non-toxic,Non-toxic,Active,Non-toxic,Non-toxic,1.09,1.15,1.2,1.3,0.99,0.97,1.09,1.05,166.2,189.6,174.8,185.8,98,92.2,Activity (U373 MG [1]): Active; Activity (U373 MG [5]): Active; Activity (PC-12 [23]): 56.8 nM; Activity (PC-12 [24]): 56.5 nM; Activity (U373 MG [25]): Active; Activity (PC-12 [26]): Active; Activity (PC-12 [27]): Non-toxic; Activity [28]: Non-toxic
CC1(C)CCC[C@H]2C1=CC[C@H]1C[C@@](C)([C@@H](O)CO)C[C@@H](O)[C@@]12C [LAGASCATRIOL],Active,Non-toxic,Non-toxic,Active,Non-toxic,Non-toxic,1.17,1.22,1.5,1.4,1.05,1.02,0.98,0.9,208.5,222.5,187.7,202.5,98.1,102.1,Activity (U373 MG [1]): Active; Activity (U373 MG [5]): Active; Activity (PC-12 [23]): 51.4 nM; Activity (PC-12 [24]): 63.5 nM; Activity (U373 MG [25]): Active; Activity (PC-12 [26]): Active; Activity (PC-12 [27]): Non-toxic; Activity [28]: Non-toxic
CC1(C)CCC[C@]2(C)[C@@H]1C[C@H](O)[C@@]13C=C[C@@](CO)(C1)[C@H](O)C[C@@H]23 [CONCHITRIOL],Active,Non-toxic,Non-toxic,Active,Non-toxic,Non-toxic,1.45,1.48,1.3,1.4,0.97,0.99,1.05,1.08,430.9,479.6,192.6,188.8,98,93.2,Activity (PC-12 [23]): 60.6 nM; Activity (PC-12 [24]): 53.5 nM; Activity (PC-12 [26]): Active; Activity (PC-12 [27]): Non-toxic; Activity [28]: Non-toxic
